Source: ChEMBL document CHEMBL2010740, “Synthesis and evaluation of 2-amido-3-carboxamide thiophene CB₂ receptor agonists for pain management” (Bioorg Med Chem Lett, 2012)

Experiments:
Cannabinoid receptor 1 [1] = biological target: Cannabinoid receptor 1 (Homo sapiens, UniProt P21554); experiment: Displacement of [3H]CP-55940 from human recombinant CB1 receptor expressed in CHO cells after 90 mins; type: cell-based
Method in brief: (§1)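 Competitive binding: [³H]CP-55,940 displaced from membranes of HEK 293 cells stably transfected with human or rat CB₂, or CHO cells stably transfected with human or rat CB₁. Reported as pKi. Determinations >2 (duplicate of duplicate).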

Cannabinoid receptor 2 [2] = biological target: T1, Cannabinoid receptor 2 (Rattus norvegicus, UniProt Q9QZN9); experiment: Displacement of [3H]CP-55940 from rat recombinant CB2 receptor expressed in HEK293 cells after 90 mins; type: cell-based; method in brief: as §1
T1 sequence (Q9QZN9 whole entry): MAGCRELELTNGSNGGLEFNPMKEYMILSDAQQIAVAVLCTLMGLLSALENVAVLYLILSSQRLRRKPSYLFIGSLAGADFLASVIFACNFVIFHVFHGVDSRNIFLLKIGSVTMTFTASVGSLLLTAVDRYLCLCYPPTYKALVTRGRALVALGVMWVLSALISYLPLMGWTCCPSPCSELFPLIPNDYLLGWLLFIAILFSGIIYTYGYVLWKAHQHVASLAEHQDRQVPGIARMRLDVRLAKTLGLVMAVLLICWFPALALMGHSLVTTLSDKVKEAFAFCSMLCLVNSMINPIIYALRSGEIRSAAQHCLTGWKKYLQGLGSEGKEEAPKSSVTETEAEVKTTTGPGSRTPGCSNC

Cannabinoid receptor 1 [3] = biological target: Cannabinoid receptor 1 (Rattus norvegicus, UniProt P20272); experiment: Displacement of [3H]CP-55940 from rat recombinant CB1 receptor expressed in CHO cells after 90 mins; type: cell-based; method in brief: as §1
Cannabinoid receptor 1 (Rattus norvegicus, UniProt P20272), sequence (P20272 whole entry): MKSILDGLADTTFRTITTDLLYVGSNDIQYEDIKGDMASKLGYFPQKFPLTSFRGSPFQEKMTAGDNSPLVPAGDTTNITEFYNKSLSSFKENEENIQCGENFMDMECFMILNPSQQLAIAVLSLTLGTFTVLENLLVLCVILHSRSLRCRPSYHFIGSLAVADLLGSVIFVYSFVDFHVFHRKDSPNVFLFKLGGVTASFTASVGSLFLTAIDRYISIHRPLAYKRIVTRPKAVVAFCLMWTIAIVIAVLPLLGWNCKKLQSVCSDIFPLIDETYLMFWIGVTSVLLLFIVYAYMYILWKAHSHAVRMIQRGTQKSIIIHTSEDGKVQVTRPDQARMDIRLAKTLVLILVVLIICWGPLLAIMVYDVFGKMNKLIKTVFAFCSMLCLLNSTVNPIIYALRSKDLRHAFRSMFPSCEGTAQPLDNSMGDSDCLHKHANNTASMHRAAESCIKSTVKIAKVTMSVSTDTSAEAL

Cannabinoid receptor 2 [4] = biological target: T2, Cannabinoid receptor 2 (Homo sapiens, UniProt P34972); experiment: Agonist activity at human recombinant CB2 receptor expressed in HEK293 cells co-expressing chimeric Gaq/o protein by FLIPR assay; type: functional, cell-based
T2 sequence (P34972 whole entry): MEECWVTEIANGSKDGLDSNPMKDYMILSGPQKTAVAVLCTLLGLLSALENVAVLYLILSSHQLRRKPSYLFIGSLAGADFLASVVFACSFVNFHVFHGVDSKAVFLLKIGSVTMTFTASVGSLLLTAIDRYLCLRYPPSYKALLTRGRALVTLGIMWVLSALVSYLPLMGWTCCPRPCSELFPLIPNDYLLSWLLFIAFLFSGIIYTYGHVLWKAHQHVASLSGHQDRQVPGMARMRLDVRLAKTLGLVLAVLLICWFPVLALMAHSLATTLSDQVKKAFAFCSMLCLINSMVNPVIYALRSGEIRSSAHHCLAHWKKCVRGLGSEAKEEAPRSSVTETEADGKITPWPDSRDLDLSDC
Method in brief: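 FLIPR functional assay in HEK 293 cells stably co-expressing chimeric Gαq/o protein and the CB receptor. Net peak evoked response was compared with the peak response to CP-55,940.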

Cannabinoid receptor 2 [5] = biological target: T2, Cannabinoid receptor 2; experiment: Agonist activity at human recombinant CB2 receptor expressed in HEK293 cells assessed as inhibition of forskolin-induced cAMP production after 20 mins by ELISA; type: functional, cell-based
Method in brief: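 cAMP assay in HEK 293 cells stably expressing the relevant CB receptor, with a fixed concentration of forskolin. cAMP was quantified by ELISA. Activation is given as percent of the CP-55,940 control response.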

Cannabinoid receptor 2 [6] = biological target: T2, Cannabinoid receptor 2; experiment: Displacement of [3H]CP-55940 from human recombinant CB2 receptor expressed in HEK293 cells after 90 mins; type: cell-based; method in brief: as §1

Cannabinoid receptor 1 (Homo sapiens, UniProt P21554), sequence (P21554 whole entry): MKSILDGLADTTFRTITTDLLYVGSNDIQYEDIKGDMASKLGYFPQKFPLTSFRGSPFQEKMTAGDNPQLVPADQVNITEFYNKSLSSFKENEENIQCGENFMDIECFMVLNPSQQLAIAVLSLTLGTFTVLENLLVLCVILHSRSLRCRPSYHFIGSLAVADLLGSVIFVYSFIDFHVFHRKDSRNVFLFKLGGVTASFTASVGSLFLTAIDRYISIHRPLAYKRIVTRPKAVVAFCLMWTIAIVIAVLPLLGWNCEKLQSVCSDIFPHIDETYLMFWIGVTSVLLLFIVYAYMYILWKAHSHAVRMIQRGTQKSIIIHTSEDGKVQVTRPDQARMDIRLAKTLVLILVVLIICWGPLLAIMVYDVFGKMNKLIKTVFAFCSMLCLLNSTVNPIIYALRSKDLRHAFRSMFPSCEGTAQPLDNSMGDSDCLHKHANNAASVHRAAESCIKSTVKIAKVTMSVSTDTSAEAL

## CCCNC(=O)c1c(NC(=O)C23CC4CC(CC2C4)C3)sc2c1CCCC2
Cannabinoid receptor 1 [1]
  Ki: 1910 nM
Cannabinoid receptor 2 [2]
  Ki: 3.55 nM
Cannabinoid receptor 1 [3]
  Ki: 46.8 nM
Cannabinoid receptor 2 [4]
  IC50: 83.2 nM
Cannabinoid receptor 2 [5]
  IC50: 9.77 nM
Cannabinoid receptor 2 [6]
  Ki: 1.95 nM
